Among the data in ChEMBL document CHEMBL4425098, “Thiolactomycin-Based Inhibitors of Bacterial β-Ketoacyl-ACP Synthases with in Vivo Activity” (J Med Chem, 2016) are MIC90, Activity and MIC values, retold here.

Type in all cases: functional
Experiment [1] concerns Staphylococcus aureus. In words: Antibacterial activity against methicillin-sensitive Staphylococcus aureus RN4220 after 18 to 24 hrs by Alamar blue dye-based colorimetric assay. Summed up: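 Two-fold serial dilutions from 512 down to 0.25 μg/mL in CAMHB (microbroth dilution); incubated 37 °C for 18–24 h, then Alamar Blue added for a further 4 h. Absorbance read at 570 and 600 nm; percent growth reduction plotted against concentration, MIC90 from non-linear regression; growth and MICs confirmed by optical density.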

Experiment [2] concerns Staphylococcus aureus. Description: Antibacterial activity against methicillin-resistant Staphylococcus aureus BAA 1762 after 18 to 24 hrs by Alamar blue dye-based colorimetric assay.
For experiment [3], the system named is Mycobacterium tuberculosis. In words: Antibacterial activity against Mycobacterium tuberculosis H37Rv after 6 days by Alamar blue dye-based colorimetric assay. Particulars: 144 h. Summed up: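 M. tuberculosis H37Rv grown to early-mid log phase in Middlebrook 7H9 with 10% OADC and 0.05% Tween 80, added to 1:2 serial compound dilutions, and grown for 6 days at 37°C. Alamar blue then added for a further 24 h. MIC taken as the concentration preventing visible growth and Alamar blue reduction in all replicates.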
(Resazurin is reduced to fluorescent resorufin, in cell work by metabolically active cells.)

The next experiment relates to Francisella tularensis. Description: Antibacterial activity against Francisella tularensis LVS after 18 to 24 hrs by Alamar blue dye-based colorimetric assay.
In another experiment the test system is Yersinia pestis. Description: Antibacterial activity against Yersinia pestis A1122 after 18 to 24 hrs by Alamar blue dye-based colorimetric assay.
In experiment [4] the test system is Burkholderia pseudomallei. In words: Antibacterial activity against Burkholderia pseudomallei after 18 to 24 hrs by Alamar blue dye-based colorimetric assay.

In brackets after ≈: the same amount, converted by molar mass. Activity calls are given as the source filed them. The calls are words filed in the database; no cut-off is given here.

One may read the MIC90 as an inhibitory concentration at the 90% level, which refers to growth in some studies and to a panel of isolates in others. A high value points to weaker potency. As usually defined, the MIC is the lowest concentration that inhibits growth of the organism. Read a low MIC as greater potency.

Turning to `C=C/C(C)=C/[C@@]1(C)SC(=O)C(C(=O)CCCCCN=[N+]=[N-])=C1O`, the MIC90 in the experiment with Staphylococcus aureus [1] and with Staphylococcus aureus [2] was 16 µg/mL (≈ 47.7 µM) each time.

On to `C=C/C(C)=C/[C@@]1(C)SC(=O)C(CCCCn2cc(CNC(=O)c3ccc(NS(=O)(=O)c4ccc(F)cc4)cc3)nn2)=C1O`, for which the MIC90 in experiment [3] was 100 µg/mL (≈ 160 µM); in the experiment on Francisella tularensis it was 250 µg/mL (≈ 400 µM); in the experiment on Yersinia pestis, > 250 µg/mL; against Staphylococcus aureus [1], > 64 µg/mL; in the experiment on Staphylococcus aureus [2], > 100 µg/mL.

With `C=C/C(C)=C/[C@@]1(C)SC(=O)C(CCCCn2cc(CNC(=O)[C@H](O)C(C)(C)CO)nn2)=C1O`, the MIC90 in experiment [3] was > 100 µg/mL; with Francisella tularensis, 250 µg/mL (≈ 522 µM); in the experiment with Yersinia pestis, > 250 µg/mL; in the experiment with Staphylococcus aureus [1], > 64 µg/mL; in the experiment on Staphylococcus aureus [2], > 100 µg/mL.

Consider `C=C/C(C)=C/[C@@]1(C)SC(=O)C(CCc2ccc(C)cc2)=C1O`, for which the MIC90 against Francisella tularensis is 3.4 µg/mL (≈ 10.8 µM); in the experiment on Yersinia pestis, > 250 µg/mL; against Staphylococcus aureus [1], > 64 µg/mL; in the experiment on Staphylococcus aureus [2], > 100 µg/mL.

Take `C=C/C(C)=C/[C@@]1(C)SC(=O)C(C(=O)OC)=C1O`: the result in experiment [4] was inactive. Further, the MIC90 in experiment [3] was 100 µg/mL (≈ 393 µM); in the experiment with Francisella tularensis it was 58.2 µg/mL (≈ 229 µM); in the experiment on Yersinia pestis, > 250 µg/mL; against Staphylococcus aureus [1], > 64 µg/mL; in the experiment with Staphylococcus aureus [2] it was > 64 µg/mL.

For the compound `C=C/C(C)=C/[C@@]1(C)SC(=O)C(CCc2ccc(Cl)cc2)=C1O`, the result in experiment [4] was inactive. Further, the MIC90 was 100 µg/mL (≈ 299 µM) in experiment [3]; 3.1 µg/mL (≈ 9.26 µM) in the experiment with Francisella tularensis; > 250 µg/mL in the experiment on Yersinia pestis; 64 µg/mL (≈ 191 µM) against Staphylococcus aureus [1]; 100 µg/mL (≈ 299 µM) with Staphylococcus aureus [2].

Turning to `C=C/C(C)=C/[C@@]1(C)SC(=O)C(C(=O)CCC)=C1O`, the outcome in experiment [4] was inactive. In addition, the MIC90 in experiment [3] is 100 µg/mL (≈ 375 µM); against Francisella tularensis, 1.8 µg/mL (≈ 6.76 µM); against Yersinia pestis, > 250 µg/mL; against Staphylococcus aureus [1], 16 µg/mL (≈ 60.1 µM); in the experiment on Staphylococcus aureus [2], 32 µg/mL (≈ 120 µM).

Regarding `C=C/C(C)=C/[C@@]1(C)SC(=O)C(CCCCc2ccc(Cl)cc2)=C1O`, the MIC90 in experiment [3] is 100 µg/mL (≈ 276 µM); against Francisella tularensis, 1.7 µg/mL (≈ 4.68 µM); in the experiment with Yersinia pestis, > 250 µg/mL; in the experiment with Staphylococcus aureus [1], 64 µg/mL (≈ 176 µM); against Staphylococcus aureus [2], 50 µg/mL (≈ 138 µM).

For `C=C/C(C)=C/[C@@]1(C)SC(=O)C(CCC)=C1O`, in experiment [4], the outcome was inactive. Further, the MIC90 is 25 µg/mL (≈ 105 µM) in experiment [3]; 25.8 µg/mL (≈ 108 µM) against Francisella tularensis; > 250 µg/mL in the experiment with Yersinia pestis; > 200 µg/mL in the experiment with Staphylococcus aureus [1]; > 200 µg/mL against Staphylococcus aureus [2].

Turning to `C=C/C(C)=C/[C@@]1(C)SC(=O)C(CCCN=[N+]=[N-])=C1O`, the MIC90 in experiment [3] was 100 µg/mL (≈ 358 µM); against Francisella tularensis, 23.6 µg/mL (≈ 84.5 µM); against Yersinia pestis it was > 250 µg/mL; in the experiment on Staphylococcus aureus [1] it was > 64 µg/mL; against Staphylococcus aureus [2], > 100 µg/mL.

As to `C=C/C(C)=C/[C@@]1(C)SC(=O)C(CCCCc2ccc(F)cc2)=C1O`, in experiment [4], the result was inactive. The MIC90 in experiment [3] was > 100 µg/mL; against Francisella tularensis it was 3.1 µg/mL (≈ 8.95 µM); against Yersinia pestis, > 250 µg/mL; against Staphylococcus aureus [1] it was > 64 µg/mL; against Staphylococcus aureus [2] it was 75 µg/mL (≈ 216 µM).

On to `C=C/C(C)=C/[C@@]1(C)SC(=O)C(C(=O)c2ccccc2C(=O)O)=C1O`, for which the result in experiment [4] was inactive. Moreover, the MIC90 in experiment [3] is 50 µg/mL (≈ 145 µM); against Francisella tularensis, 15.9 µg/mL (≈ 46.2 µM); with Yersinia pestis it was > 250 µg/mL; in the experiment on Staphylococcus aureus [1] it was 32 µg/mL (≈ 92.9 µM); with Staphylococcus aureus [2] it was 32 µg/mL (≈ 92.9 µM).

For `C=C/C(C)=C/[C@@]1(C)SC(=O)C(CC)=C1O`, the MIC in experiment [4] came out at 32 µg/mL (≈ 143 µM). Besides, the MIC90 came to 2.5 µg/mL (≈ 11.1 µM) in experiment [3]; 6.9 µg/mL (≈ 30.8 µM) against Francisella tularensis; 145 µg/mL (≈ 646 µM) against Yersinia pestis; 150 µg/mL (≈ 669 µM) against Staphylococcus aureus [1]; 125 µg/mL (≈ 557 µM) with Staphylococcus aureus [2].
